Consider 39 compounds from ChEMBL document CHEMBL1140118, “Design, synthesis, and structure-activity relationships of novel insulin receptor tyrosine kinase activators” (J Med Chem, 2008).

For this assay, the target named is Insulin receptor (Mus musculus, UniProt P15208). The experiment in a line: Activation of insulin receptor tyrosine kinase in mouse 3T3-L1 cells assessed as increase in 2-deoxy-D-[14C]glucose transport in presence of insulin. The class given is cell-based. Summed up:
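Differentiated, 16 h serum-starved 3T3-L1 adipocytes were exposed to compound plus 5.6 nM insulin (submaximal) for 30 min at 37 °C. They were then pulsed 30 min with 0.5 µCi/mL 2-deoxy-D-[14C]glucose and lysate counts were read. Four concentrations were tested in triplicate. EC50 came from nonlinear regression of untransformed data, given as mean ± SEM when n ≥ 3.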

Insulin receptor, sequence (P15208 28-748 limits assumed): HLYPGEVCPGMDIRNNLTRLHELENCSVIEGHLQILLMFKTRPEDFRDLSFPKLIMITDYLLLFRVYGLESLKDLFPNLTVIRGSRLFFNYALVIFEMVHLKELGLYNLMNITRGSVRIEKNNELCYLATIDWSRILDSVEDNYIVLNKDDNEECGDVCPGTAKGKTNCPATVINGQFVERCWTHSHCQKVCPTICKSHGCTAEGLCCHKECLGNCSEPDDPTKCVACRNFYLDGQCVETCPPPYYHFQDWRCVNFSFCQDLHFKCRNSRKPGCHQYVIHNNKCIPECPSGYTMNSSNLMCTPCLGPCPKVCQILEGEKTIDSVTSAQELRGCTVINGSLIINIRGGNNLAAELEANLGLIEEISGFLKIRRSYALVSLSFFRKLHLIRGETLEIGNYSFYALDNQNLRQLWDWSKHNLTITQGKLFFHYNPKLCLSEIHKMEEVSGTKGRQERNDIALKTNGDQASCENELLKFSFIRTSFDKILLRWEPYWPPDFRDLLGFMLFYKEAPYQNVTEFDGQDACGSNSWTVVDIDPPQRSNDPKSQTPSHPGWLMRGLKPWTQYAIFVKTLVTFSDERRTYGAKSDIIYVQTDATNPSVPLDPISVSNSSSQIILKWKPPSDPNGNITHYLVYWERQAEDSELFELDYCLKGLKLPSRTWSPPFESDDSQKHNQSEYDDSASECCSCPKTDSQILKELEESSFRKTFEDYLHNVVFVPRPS
Insulin receptor, sequence (P15208 753-1372 limits assumed): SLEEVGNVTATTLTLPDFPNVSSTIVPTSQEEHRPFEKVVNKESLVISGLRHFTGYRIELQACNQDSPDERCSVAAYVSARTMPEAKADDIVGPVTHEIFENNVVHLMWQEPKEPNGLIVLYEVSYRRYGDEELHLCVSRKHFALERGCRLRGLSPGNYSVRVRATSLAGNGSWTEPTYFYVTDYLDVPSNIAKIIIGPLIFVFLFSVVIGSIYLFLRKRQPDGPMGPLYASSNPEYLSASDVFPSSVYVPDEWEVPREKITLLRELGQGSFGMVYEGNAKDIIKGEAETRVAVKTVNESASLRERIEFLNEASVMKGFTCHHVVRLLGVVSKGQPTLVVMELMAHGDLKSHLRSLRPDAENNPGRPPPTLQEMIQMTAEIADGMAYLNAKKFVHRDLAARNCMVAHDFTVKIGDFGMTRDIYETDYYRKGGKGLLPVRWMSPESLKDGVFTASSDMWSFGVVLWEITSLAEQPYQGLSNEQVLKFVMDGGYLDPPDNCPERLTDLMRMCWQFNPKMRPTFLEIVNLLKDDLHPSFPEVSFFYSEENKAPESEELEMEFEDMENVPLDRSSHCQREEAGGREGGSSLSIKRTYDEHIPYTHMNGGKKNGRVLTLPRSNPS

Take `O=C(Nc1ccc2c(O)cc(S(=O)(=O)Nc3cccc(C(F)(F)F)c3)cc2c1)Nc1ccc2c(O)cc(S(=O)(=O)Nc3cccc(C(F)(F)F)c3)cc2c1`: the half-maximal effective concentration (EC50) is more than 200 µM.

For `O=C(Nc1ccc2ccc(S(=O)(=O)Nc3ccc(C(=O)O)cc3)cc2c1)Nc1ccc2ccc(S(=O)(=O)Nc3ccc(C(=O)O)cc3)cc2c1`, the EC50 was 183 µM.

Turning to `O=C(Nc1ccc2ccc(S(=O)(=O)Nc3cccc(S(=O)(=O)O)c3)cc2c1)Nc1ccc2ccc(S(=O)(=O)Nc3cccc(S(=O)(=O)O)c3)cc2c1`, the EC50 stood at 22 µM.

Take `O=C(Nc1ccc2ccc(S(=O)(=O)Nc3ccccc3C(=O)O)cc2c1)Nc1ccc2ccc(S(=O)(=O)Nc3ccccc3C(=O)O)cc2c1`: the EC50 is 41 µM.

For `O=C(Nc1ccc2ccc(S(=O)(=O)O)cc2c1)Nc1ccc2ccc(S(=O)(=O)Nc3ccc(Cl)c(S(=O)(=O)O)c3)cc2c1`, the EC50 was more than 200 µM.

Consider `O=C(Nc1ccc2c(O)cc(S(=O)(=O)Nc3ccc(O)c(C(=O)O)c3)cc2c1)Nc1ccc2c(O)cc(S(=O)(=O)Nc3ccc(O)c(C(=O)O)c3)cc2c1`, for which the EC50 was 43 µM.

As for `O=C(O)c1cc(NS(=O)(=O)c2ccc3ccc(NC(=S)Nc4ccc5ccc(S(=O)(=O)Nc6ccc(Cl)c(C(=O)O)c6)cc5c4)cc3c2)ccc1Cl`, the EC50 amounted to 162 µM.

`O=C(Nc1ccc2ccc(S(=O)(=O)O)cc2c1)Nc1ccc2ccc(S(=O)(=O)Nc3ccc(O)c(C(=O)O)c3)cc2c1`: the EC50 was more than 200 µM.

For `O=C(Nc1ccc2ccc(S(=O)(=O)Nc3cccc([N+](=O)[O-])c3)cc2c1)Nc1ccc2ccc(S(=O)(=O)Nc3cccc([N+](=O)[O-])c3)cc2c1`, the EC50 is more than 200 µM.

In the case of `O=C(Nc1ccc2c(O)cc(S(=O)(=O)Nc3ccccc3C(=O)O)cc2c1)Nc1ccc2c(O)cc(S(=O)(=O)Nc3ccccc3C(=O)O)cc2c1`, the EC50 was found to be 93 µM.

For the compound `O=C(Nc1ccc2c(O)cc(S(=O)(=O)Nc3ccc(C(=O)O)cc3)cc2c1)Nc1ccc2c(O)cc(S(=O)(=O)Nc3ccc(C(=O)O)cc3)cc2c1`, the EC50 was found to be 103 µM.

Consider `CC(=O)N(CCN(C(C)=O)c1ccc2ccc(S(=O)(=O)Nc3ccc(Cl)c(C(=O)O)c3)cc2c1)c1ccc2ccc(S(=O)(=O)Nc3ccc(Cl)c(C(=O)O)c3)cc2c1`, for which the EC50 was more than 200 µM.

On to `NC(=Nc1ccc2ccc(S(=O)(=O)Nc3ccc(Cl)c(C(=O)O)c3)cc2c1)Nc1ccc2ccc(S(=O)(=O)Nc3ccc(Cl)c(C(=O)O)c3)cc2c1`, for which the EC50 is 179 µM.

On to `NS(=O)(=O)c1cccc(NS(=O)(=O)c2ccc3ccc(NC(=O)Nc4ccc5ccc(S(=O)(=O)Nc6cccc(S(N)(=O)=O)c6)cc5c4)cc3c2)c1`, for which the EC50 is more than 200 µM.

On to `CNC(=Nc1ccc2ccc(S(=O)(=O)Nc3ccc(Cl)c(C(=O)O)c3)cc2c1)Nc1ccc2ccc(S(=O)(=O)Nc3ccc(Cl)c(C(=O)O)c3)cc2c1`, for which the EC50 is more than 200 µM.

On to `O=C(Nc1ccc2c(O)cc(S(=O)(=O)Nc3cccc(C(=O)O)c3Cl)cc2c1)Nc1ccc2c(O)cc(S(=O)(=O)Nc3cccc(C(=O)O)c3Cl)cc2c1`, for which the EC50 was found to be 121 µM.

On to `O=C(Nc1ccc2c(O)cc(S(=O)(=O)Nc3cccc(CO)c3)cc2c1)Nc1ccc2c(O)cc(S(=O)(=O)Nc3cccc(CO)c3)cc2c1`, for which the EC50 was more than 200 µM.

With `O=C(O)c1cc(NS(=O)(=O)c2ccc3ccc(NCCNc4ccc5ccc(S(=O)(=O)Nc6ccc(Cl)c(C(=O)O)c6)cc5c4)cc3c2)ccc1Cl`, the EC50 was more than 200 µM.

For `O=C(Nc1ccc2ccc(S(=O)(=O)Nc3ccccc3)cc2c1)Nc1ccc2ccc(S(=O)(=O)Nc3ccccc3)cc2c1`, the EC50 is more than 200 µM.

As for `O=C(Nc1ccc2c(O)cc(S(=O)(=O)Nc3cccc(C(=O)O)c3)cc2c1)Nc1ccc2c(O)cc(S(=O)(=O)Nc3cccc(C(=O)O)c3)cc2c1`, the EC50 is 43 µM.

With `O=C(Nc1ccc2ccc(S(=O)(=O)Nc3cccc(O)c3)cc2c1)Nc1ccc2ccc(S(=O)(=O)Nc3cccc(O)c3)cc2c1`, the EC50 was more than 200 µM.

On to `O=C(Nc1ccc2ccc(S(=O)(=O)Nc3ccc(S(=O)(=O)O)cc3)cc2c1)Nc1ccc2ccc(S(=O)(=O)Nc3ccc(S(=O)(=O)O)cc3)cc2c1`, for which the EC50 was found to be 94 µM.

Take `N#CN=C(Nc1ccc2ccc(S(=O)(=O)Nc3ccc(Cl)c(C(=O)O)c3)cc2c1)Nc1ccc2ccc(S(=O)(=O)Nc3ccc(Cl)c(C(=O)O)c3)cc2c1`: the EC50 is more than 200 µM.

In the case of `N#Cc1cccc(NS(=O)(=O)c2ccc3ccc(NC(=O)Nc4ccc5ccc(S(=O)(=O)Nc6cccc(C#N)c6)cc5c4)cc3c2)c1`, the EC50 was more than 200 µM.

On to `O=C(Nc1ccc2ccc(S(=O)(=O)Nc3cccc(C(=O)O)c3)cc2c1)Nc1ccc2ccc(S(=O)(=O)Nc3cccc(C(=O)O)c3)cc2c1`, for which the EC50 turned out to be 24 µM.

Consider `O=C(Nc1ccc2c(O)cc(S(=O)(=O)Nc3ccc(Cl)c(C(=O)O)c3)cc2c1)Nc1ccc2c(O)cc(S(=O)(=O)Nc3ccc(Cl)c(C(=O)O)c3)cc2c1`, for which the EC50 amounted to 18 µM.

Turning to `O=C(Nc1ccc2c(O)cc(S(=O)(=O)Nc3cccc(-c4nn[nH]n4)c3)cc2c1)Nc1ccc2c(O)cc(S(=O)(=O)Nc3cccc(-c4nn[nH]n4)c3)cc2c1`, the half-maximal effective concentration (EC50) was found to be 73 µM.

Turning to `O=C(Nc1ccc2ccc(S(=O)(=O)Nc3cccc(-c4nn[nH]n4)c3)cc2c1)Nc1ccc2ccc(S(=O)(=O)Nc3cccc(-c4nn[nH]n4)c3)cc2c1`, the EC50 was determined as 54 µM.

Regarding `O=C(Nc1ccc2ccc(S(=O)(=O)Nc3cccc(C(=O)O)c3O)cc2c1)Nc1ccc2ccc(S(=O)(=O)Nc3cccc(C(=O)O)c3O)cc2c1`, the EC50 is 150 µM.

Take `O=C(O)c1cc(NS(=O)(=O)c2ccc3ccc(N4CCN(c5ccc6ccc(S(=O)(=O)Nc7ccc(Cl)c(C(=O)O)c7)cc6c5)C4=O)cc3c2)ccc1Cl`: the EC50 amounted to 56 µM.

In the case of `CN(c1cccc(S(=O)(=O)O)c1)S(=O)(=O)c1ccc2ccc(NC(=O)Nc3ccc4ccc(S(=O)(=O)N(C)c5cccc(S(=O)(=O)O)c5)cc4c3)cc2c1`, the EC50 worked out at 91 µM.

Regarding `O=C(Nc1ccc2ccc(S(=O)(=O)Nc3ccc([N+](=O)[O-])c(C(=O)O)c3)cc2c1)Nc1ccc2ccc(S(=O)(=O)Nc3ccc([N+](=O)[O-])c(C(=O)O)c3)cc2c1`, the EC50 came to 40 µM.

Consider `CN(C(=O)N(C)c1ccc2ccc(S(=O)(=O)Nc3ccc(Cl)c(C(=O)O)c3)cc2c1)c1ccc2ccc(S(=O)(=O)Nc3ccc(Cl)c(C(=O)O)c3)cc2c1`, for which the 50% effective concentration (EC50) was more than 200 µM.

Regarding `O=C(Nc1ccc2ccc(C(=O)Nc3cccc(C(=O)O)c3)cc2c1)Nc1ccc2ccc(C(=O)Nc3cccc(C(=O)O)c3)cc2c1`, the EC50 was more than 200 µM.

Take `O=C(Nc1ccc2ccc(S(=O)(=O)Nc3ccc(O)c(C(=O)O)c3)cc2c1)Nc1ccc2ccc(S(=O)(=O)Nc3ccc(O)c(C(=O)O)c3)cc2c1`: the EC50 is 9 µM.

For the compound `O=C(O)Cc1cccc(NS(=O)(=O)c2cc(O)c3ccc(NC(=O)Nc4ccc5c(O)cc(S(=O)(=O)Nc6cccc(CC(=O)O)c6)cc5c4)cc3c2)c1`, the EC50 is more than 200 µM.

Take `O=C(Nc1ccc2ccc(S(=O)(=O)Nc3ccc(Cl)c(C(=O)O)c3)cc2c1)Nc1ccc2ccc(S(=O)(=O)Nc3ccc(Cl)c(C(=O)O)c3)cc2c1`: the EC50 came to 16 µM.

Regarding `O=C(Nc1ccc2ccc(S(=O)(=O)Nc3ccc(Cl)c(S(=O)(=O)O)c3)cc2c1)Nc1ccc2ccc(S(=O)(=O)Nc3ccc(Cl)c(S(=O)(=O)O)c3)cc2c1`, the EC50 was 6 µM.

As for `O=C(Nc1ccc2ccc(C(=O)Nc3cccc(S(=O)(=O)O)c3)cc2c1)Nc1ccc2ccc(C(=O)Nc3cccc(S(=O)(=O)O)c3)cc2c1`, the EC50 was more than 200 µM.
